Assay results of several laboratories.
Target: Tyrosine-protein kinase receptor UFO (AXL, Homo sapiens, UniProt P30530)
Residues used in one study (P30530 1-894): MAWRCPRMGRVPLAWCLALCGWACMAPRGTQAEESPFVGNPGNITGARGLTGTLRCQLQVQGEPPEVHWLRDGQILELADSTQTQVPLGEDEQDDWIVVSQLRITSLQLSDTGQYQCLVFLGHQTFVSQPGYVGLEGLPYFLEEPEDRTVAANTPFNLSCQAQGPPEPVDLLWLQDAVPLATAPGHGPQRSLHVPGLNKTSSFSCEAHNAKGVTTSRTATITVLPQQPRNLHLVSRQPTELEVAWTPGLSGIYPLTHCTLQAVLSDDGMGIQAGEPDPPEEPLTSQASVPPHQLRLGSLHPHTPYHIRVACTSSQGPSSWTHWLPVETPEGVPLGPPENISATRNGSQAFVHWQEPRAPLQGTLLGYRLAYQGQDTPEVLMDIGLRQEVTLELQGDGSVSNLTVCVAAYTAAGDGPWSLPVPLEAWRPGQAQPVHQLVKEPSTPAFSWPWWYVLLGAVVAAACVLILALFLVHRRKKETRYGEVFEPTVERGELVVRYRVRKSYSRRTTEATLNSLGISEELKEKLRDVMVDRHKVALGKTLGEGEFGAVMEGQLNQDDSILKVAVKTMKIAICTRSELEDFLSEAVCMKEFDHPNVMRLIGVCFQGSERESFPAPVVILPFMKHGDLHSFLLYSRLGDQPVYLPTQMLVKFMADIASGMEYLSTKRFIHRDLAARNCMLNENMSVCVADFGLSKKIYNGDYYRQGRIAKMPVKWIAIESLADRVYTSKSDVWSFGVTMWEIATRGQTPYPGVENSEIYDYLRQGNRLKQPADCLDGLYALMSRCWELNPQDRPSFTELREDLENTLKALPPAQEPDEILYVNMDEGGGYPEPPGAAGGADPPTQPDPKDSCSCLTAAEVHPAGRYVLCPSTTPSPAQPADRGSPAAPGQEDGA

| Compound | assay | test system | setting | measurement | value |
| --- | --- | --- | --- | --- | --- |
| CS(=O)(=O)CCNCc1ccc(-c2ccc3ncnc(Nc4ccc(OCc5cccc(F)c5)c(Cl)c4)c3c2)o1 | cell-free assay | – | 0.5 µM | remaining signal | 96.2% |
| COc1cc2nccc(Oc3ccc(NC(=O)c4c5n(n(-c6ccc(F)cc6)c4=O)CCCC5)cc3)c2cc1OC | enzyme activity, inhibitor | – | 0.1 µM | inhibition | 93% |
| COc1ccc2cc(OCC3(C(=O)O)CN(C(=O)c4ccc(F)cc4)C3)ccc2c1 | cell-free assay, competition with immobilised ligand | – | 1 µM | remaining binding | 100% |
| COc1cc2ncnc(Nc3ccc(Oc4ccccc4)c(C)c3C)c2cc1OC | enzyme activity, inhibitor | – | 1 µM | inhibition | -3% |
| COc1cc(Cl)c(C(=O)N[C@@H](CN[C@H]2CC[C@@H](N)CC2)Cc2ccc(C#N)cc2)cc1-c1ccc(CN[C@H](C)c2ccc(C)cc2)o1 | enzyme activity, inhibitor | – | 1 µM | remaining activity | 56% |
| CCCOc1ccc(OC)c(F)c1C(=O)c1ccc(C(=O)N[C@@H]2CNC[C@H]2NC(=O)c2ccc3[nH]ncc3c2)cc1 | enzyme activity, inhibitor | – | 10 µM | remaining activity | 23% |
| Cc1cc(C)c(-n2ccn3nc(-c4cccnc4)cc23)cc1NC(=O)c1cc(C#N)cc(S(F)(F)(F)(F)F)c1 | cell-free assay, competition with immobilised ligand | – | 0.1 µM | remaining binding | 80.5% |
| COc1cc2c(Nc3ccc(Br)cc3F)ncnc2cc1OCC1CCN(C)CC1 | cell-free assay | – | 0.5 µM | remaining signal | 55% |
| Cc1c(C(=O)O)cc(-c2ccc(C3CCNCC3)cc2)c2ccc(-c3ccc(C(F)(F)F)cc3)cc12 | binding, competition with immobilised ligand | – | 1 µM | remaining binding | 100% |
| CNCc1ccc(-c2cc(-c3nc(-c4ccc(S(=O)(=O)C(C)C)cc4)cnc3N)on2)cc1 | enzyme activity, inhibitor | – | 0.4 µM | inhibition | 27% |
| CCCOc1ccc([C@H]2[C@H](C(=O)O)[C@@H](c3ccc4c(c3)OCO4)CN2CC(=O)Nc2c(CC)cccc2CC)cc1 | cell-free assay, competition with immobilised ligand | – | 1 µM | remaining binding | 83% |
| O=C(Nc1cnn(-c2csc(C(=O)NC3COC3)c2)c1)Nc1ccccc1Cl | enzyme activity, inhibitor | – | 5 µM | remaining activity | 96.7% |
| O=C1NC(=O)c2cc(Nc3ccc(F)cc3)c(Nc3ccc(F)cc3)cc21 | cell-free assay | – | 0.5 µM | remaining signal | 104% |
| Cc1cc(NC(=O)c2cccc(S(F)(F)(F)(F)F)c2)cc(-n2ccn3nc(-c4cccnc4)cc23)c1 | cell-free assay, competition with immobilised ligand | – | 1 µM | remaining binding | 100% |
| O=c1cc(-c2cccc3c2Sc2ccccc2S3)oc(N2CCOCC2)c1 | enzyme activity, inhibitor | – | 0.5 µM | remaining activity | 106% |
| CCN(CC)CCNC(=O)c1c(C)[nH]c(/C=C2\C(=O)Nc3ccc(F)cc32)c1C | enzyme activity, inhibitor | – | 0.1 µM | remaining activity | 41% |

| Compound | assay | test system | setting | measurement | value |
| --- | --- | --- | --- | --- | --- |
| CCC(=O)N[C@@H]1CC[C@H](C(=O)N(C)c2ccc(-c3nc4ccccc4o3)cc2)C1 | cell-free assay, competition with immobilised ligand | – | 1 µM | remaining binding | 100% |
| CNC(=O)c1cc(Oc2ccc(NC(=O)Nc3ccc(Cl)c(C(F)(F)F)c3)cc2)ccn1 | enzyme activity, inhibitor | – | 10 µM | inhibition | 68% |
| CN1CC(Oc2cnc(C#N)cc2-c2ccn3nc(NC(=O)C4CC4)cc3c2)C1 | enzyme activity, inhibitor | – | 1 µM | inhibition | -5% |
| CC/C(=N\NC(=O)NCc1cccc(O)c1)c1ccc(O)c(C)c1O | enzyme activity, inhibitor | – | 0.1 µM | inhibition | 1.3% |
| CCN(CC)CCNC(=O)c1c(C)[nH]c(/C=C2\C(=O)Nc3ccc(Cl)cc32)c1C | enzyme activity, inhibitor | – | 0.5 µM | remaining activity | 25.2% |
| CCN1CCN(Cc2ccc(NC(=O)c3ccc(C)c(Oc4ccnc5[nH]ccc45)c3)cc2C(F)(F)F)CC1 | target engagement in cells, inhibitor, chemoproteomics | A-375 | 5 µM | inhibition | -35.7% |
| CC(C)(C)c1nc2c(s1)c1nc(N)ncc1c1ccc(NS(=O)(=O)c3c(F)cccc3F)c(F)c12 | enzyme activity, inhibitor, radiometric | – | 1 µM | remaining activity | 100% |
| COc1cc2nccc(Oc3ccc(NC(=S)NC(=O)c4ccccc4C)cc3)c2cc1OC | enzyme activity, inhibitor | – | 0.5 µM | remaining activity | 80.4% |
| CS(=O)(=O)N1CCCC(NC(=O)[C@H](CCC2CCCCC2)NC(=O)c2ccc(CNc3ncnc4c3nnn4-c3ccccc3)cc2)C1 (some centres unmarked) | cell-free assay, competition with immobilised ligand | – | 0.1 µM | remaining binding | 79% |
| Nc1ncnc2occ(-c3ccc(NC(=O)Nc4cc(C(F)(F)F)ccc4F)cc3)c12 | cell-free assay | – | 20 µM | remaining signal | 21% |
| O=C(Nc1ccc(Oc2ccc(F)cc2)cc1)N1CCc2ncccc2[C@H]1c1ccc(F)cc1 | cell-free assay, competition with immobilised ligand | – | 1 µM | remaining binding | 77% |
| Clc1ccc(Nc2nnc(Cc3ccncc3)c3ccccc23)cc1 | cell-free assay | – | 0.5 µM | remaining signal | 98.3% |
| Cc1[nH]c(/C=C2\C(=O)Nc3ccc(F)cc32)c(C)c1C(=O)N[C@H]1CCN(C(=O)N(C)C)C1 | enzyme activity, inhibitor | – | 0.1 µM | remaining activity | 89% |
| CC(C)(O)[C@H]1CC[C@H](Nc2ccc3ncc(-c4cccc(C(F)(F)F)c4)n3n2)CC1 | enzyme activity, inhibitor | – | 1 µM | remaining activity | 78% |
| CCN(CC)CCNC(=O)c1c(C)[nH]c(/C=C2\C(=O)Nc3ccc(F)cc32)c1C | enzyme activity, inhibitor | – | 0.3 µM | inhibition | 75% |
| CCCS(=O)(=O)Nc1ccc(F)c(C(=O)c2c[nH]c3ncc(-c4ccc(Cl)cc4)cc23)c1F | enzyme activity, inhibitor | – | 1 µM | inhibition | < 10% |
